From ChEMBL document CHEMBL1141722, “Antioxidative and thrombolytic TMP nitrone for treatment of ischemic stroke” (2008)
Active and inactive are the calls of the source. The calls are words filed in the database; no cut-off is given here.

Key:
Type in all cases: functional
[1] = Antioxidant activity assessed as inhibition of ROS-induced linoleic acid peroxidation at 1 mM after 15 mins at 100 degC by modified TBARS assay relative to control
Summary of the method: (§1)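 Linoleic acid (1.5% in ethanol) diluted with twofold 200 mM PBS, pH 7.4, then incubated with 2.5 mM FeSO4 (0.2 mL) and test sample at 37 °C for 30 min. The reaction was stopped with 10% TCA and 0.67% TBA, then boiled 15 min. The MDA–TBA adduct in the supernatant was read at 532 nm. % inhibition = [(A−A1)/A]×100 versus control absorbance.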

[2] = Antioxidant activity assessed as inhibition of ROS-induced linoleic acid peroxidation at 2 mM after 15 mins at 100 degC by modified TBARS assay relative to control; summary of the method: as §1
Platelet = experiment: Inhibition of ADP-induced New Zealand rabbit platelet aggregation at 2 mM treated for 1 min prior to ADP challenge by turbidimetric method relative to control; conditions: Oryctolagus cuniculus
Summary of the method: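 New Zealand rabbit blood was anticoagulated with 3.8% citrate (9:1), and PRP was taken by centrifugation. PRP was pre-warmed at 37 °C for 1 min, then drug was added to 2 mM final. After 1 min of stirring, ADP (10 µM) was added and the reaction ran 4 min. Maximum change in light transmission was recorded turbidimetrically and expressed as % of drug-free control.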

[3] = Neuroprotective effect against H202-induced Sprague-Dawley rat cortical neuron injury assessed as cell viability up to 1 mM treated 30 mins before H202 challenge measured after 24 hrs by MTT assay; conditions: Cortical neurone
Summary of the method: (§2)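 Cortices from 1–3-day-old Sprague–Dawley rats were digested with 0.25% […] at 37 °C, and cells were plated at 9×10^4/well in DMEM/10% FBS for 24 h plus 12 h. Drugs were added 30 min before 0.5 mM H2O2, then incubated 24 h at 37 °C, 5% CO2. Viability was measured by MTT 4 h, DMSO solubilization, A570, as % of untreated/saline control. Means ± SEM of three independent experiments.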

Rattus norvegicus [4] = experiment: Neuroprotective effect against middle cerebral artery occlusion-induced focal cerebral ischemia in Sprague-Dawley rat assessed as reduction in infarct area at 65 mg/kg, ip administered 1 hr after MCA occlusion measured after 24 hrs of reperfusion by TTC staining relative to control; set-up: scale not given: the % may be the effect or the level left; conditions: route intraperitoneal
Summary of the method: (§3)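 Female Sprague-Dawley rats (210–240 g) under chloral hydrate (400 mg/kg ip) underwent 2 h transient proximal MCA occlusion by intraluminal suture, then reperfusion. Drug or saline was given ip 1 h after occlusion. After 24 h of reperfusion, 2-mm brain slices were stained with 0.5% TTC for 30 min at 37 °C. Infarct area was expressed as % of total section area. Single-tail Student's t-test versus control.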

Rattus norvegicus [5] = experiment: Antithrombotic activity in Sprague-Dawley rat venous thrombus model assessed as inhibition of thrombus formation at 3.25 mg/kg, iv administered 2 hrs after ligation measured after 24 hrs relative to control
Rattus norvegicus [6] = experiment: Neuroprotective effect against middle cerebral artery occlusion-induced focal cerebral ischemia in Sprague-Dawley rat assessed as reduction in infarct area at 80 mg/kg, ip administered 1 hr after MCA occlusion measured after 24 hrs of reperfusion by TTC staining relative to control; set-up: scale not given: the % may be the effect or the level left; conditions: route intraperitoneal; summary of the method: as §3
[7] = Neuroprotective effect against H202-induced Sprague-Dawley rat cortical neuron injury assessed as cell viability at 1 to 1000 uM treated 30 mins before H202 challenge measured after 24 hrs by MTT assay; conditions: Cortical neurone; summary of the method: as §2
[8] = Neuroprotective effect against H202-induced Sprague-Dawley rat cortical neuron injury assessed as cell viability at 1 mM treated 30 mins before H202 challenge measured after 24 hrs by MTT assay relative to control; conditions: Cortical neurone; summary of the method: as §2
[9] = Neuroprotective effect against H202-induced Sprague-Dawley rat cortical neuron injury assessed as cell viability at 100 uM treated 30 mins before H202 challenge measured after 24 hrs by MTT assay; conditions: Cortical neurone; summary of the method: as §2
Rattus norvegicus [10] = experiment: Neuroprotective effect against middle cerebral artery occlusion-induced focal cerebral ischemia in Sprague-Dawley rat assessed as reduction in infarct area at 62 mg/kg, ip administered 1 hr after MCA occlusion measured after 24 hrs of reperfusion by TTC staining relative to control; set-up: scale not given: the % may be the effect or the level left; conditions: route intraperitoneal; summary of the method: as §3
Rattus norvegicus [11] = experiment: Antithrombotic activity in Sprague-Dawley rat venous thrombus model assessed as inhibition of thrombus formation at 2 mg/kg, iv administered 2 hrs after ligation measured after 24 hrs relative to control
Rattus norvegicus [12] = experiment: Antithrombotic activity in rat venous thrombosis model assessed as inhibition of thrombus formation at 1.2 mg/kg
Rattus norvegicus [13] = experiment: Neuroprotective effect against middle cerebral artery occlusion-induced focal cerebral ischemia in Sprague-Dawley rat assessed as reduction in infarct area at 50 mg/kg, ip administered 1 hr after MCA occlusion measured after 24 hrs of reperfusion by TTC staining relative to control; set-up: scale not given: the % may be the effect or the level left; conditions: route intraperitoneal; summary of the method: as §3

Row | SMILES | inhibition [1] [%] | inhibition [2] [%] | inhibition at 2000 µM (Platelet) [%] | Activity [3] | Activity [8] [%] | other results
1 | CC(C)(C)/[N+]([O-])=C/c1ccccc1 | 15.8 | 25.1 | 33.9 | inactive |  | Activity (Rattus norvegicus [4]): 31.1%
2 | Cc1nc(C)c(/C=[N+](\[O-])C(C)(C)C)nc1C | 13.7 | 40 | 30 |  | 96 | inhibition in vivo at 3.25 mg/kg (Rattus norvegicus [5]): 57.6%; Activity (Rattus norvegicus [6]): 56.3%; Activity [7]: Active
3 | O=C1O[C@H]([C@@H](O)CO)C(O)=C1O | 43.3 | 53.2 |  |  |  | 
4 | CC(=O)Oc1ccccc1C(=O)O [ASPIRIN] |  |  | 24.8 |  |  | 
5 | CC1=NN(c2ccccc2)C(=O)C1 [EDARAVONE] | 37.9 | 43.7 | 32.4 |  | 82 | Activity [9]: Active; Activity (Rattus norvegicus [10]): 52.5%
6 | Cc1nc(C)c(C)nc1C [LIGUSTRAZINE] | 6.6 | 9 | 36.2 | inactive |  | inhibition in vivo at 2 mg/kg (Rattus norvegicus [11]): 71.2%; inhibition in vivo at 1.2 mg/kg (Rattus norvegicus [12]): 50%; Activity (Rattus norvegicus [13]): 46.3%
